Assay results taken from the RNAGym collection of RNA variant scans (doi:10.1126/science.aae0568).
Fewer inactive variants are shown than the library holds.

B1: tRNA (parent)
chain: GUUCCGUUGGCGUAAUGGUAACGCGUCUCCCUCCUAAGGAGAAGACUGCGGGUUCGAGUCCCGUACGGAACG

Variants of: B1
Experiment: yeast fitness relative to wild type (ratio to wild type); higher = fitter; tRNA-Arg(CCU), competitive growth, 37 C, YPD
In short: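 Variants of the tRNA-Arg(CCU) gene, chemically synthesised with a 3% per-site mutation rate at 69 sites, were placed at the native genomic locus in Saccharomyces cerevisiae. The pooled strains were competed in YPD at 37°C for 24 hours in six parallel replicates. Gene amplicons from the start population and from each end population were read by 100-nucleotide paired-end sequencing. Darwinian fitness relative to wild type came from changes in genotype frequencies; genotypes needed ≥ 100 starting reads, and estimates < 0.5 were set to 0.5.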

Row | Variant | yeast fitness
1 | G25C U35C | 0.862
2 | G25C C46A G50C | 0.618
3 | G25C A45C | 1.06
4 | G25C A45G | 0.869
5 | G25A G44C C61G | 0.526
6 | G25C C29G C60G | ≤ 0.5
7 | U26A A69U | 1.03
8 | U26A A69C | 1.06
9 | G25A C60A C61G A65U | ≤ 0.5
10 | G25C A40U A42C G52A U64C C66U | ≤ 0.5
11 | G25C G56C C61G | ≤ 0.5
12 | G25C A40G A65C | 0.653
13 | G25A G63A | 0.949
14 | G25A G63C | 0.737
15 | G25C G63C | 0.716
16 | U26A A36G A37G C46G C49U U54C A70G | 0.754
17 | G25C G67A G68A | 0.655
18 | G25A G58C C66U | 0.778
19 | G25C A40U A42C G52A | ≤ 0.5
20 | G25A C62A | 0.843
21 | G25A C62G | 0.855
22 | G25A C62U | 0.931
23 | G25C C46A G58A | ≤ 0.5
24 | G25U C30U A40U | ≤ 0.5

Row | Variant | yeast fitness
25 | G25C G52C | 0.574
26 | G25C A45U C60A | ≤ 0.5
27 | G25A C49U U64C | 0.782
28 | G25C C31U | 0.87
29 | U26A A65U | 0.829
30 | U26A A65G | 0.822
31 | G25C C27A G51A | 0.549
32 | G25A U32A C49U U53A | ≤ 0.5
33 | G25C U47G G52A | 0.549
34 | G25A C55U A69C | 0.639
35 | G25A G48C C49G | ≤ 0.5
36 | G25C U64A | 0.709
37 | G25A C31G A70G | 0.642
38 | U26A A45G U54C | 0.52
39 | G25A C31U C66U | 0.761
40 | G25A C46G U53A A65C | ≤ 0.5
41 | G25A C49U C55U A57C | ≤ 0.5
42 | G25A U26A C31U G38A A42G A43U | 0.52
43 | G25C C29U A42U | 0.664
44 | G25U A36U C49U | ≤ 0.5
45 | U26A A43C A45U A65C | ≤ 0.5
46 | G25C A40U G48C | ≤ 0.5
47 | G25C A43U G50A G68A | ≤ 0.5
48 | U26A A42C C49U C60G C66A | 0.733

Row | Variant | yeast fitness
49 | G25C C31U U32A C49G C60U | ≤ 0.5
50 | G25C C31U U35C | 0.53
51 | U26A A43C A45U C55U A65C | ≤ 0.5
52 | G25A G48A C62G A69U | 0.749
53 | G25A G39A G52A | ≤ 0.5
54 | G25C C29G C33U G39U | ≤ 0.5
55 | G25A G41C | 0.974
56 | G25C C31G C34G C61U A69U | ≤ 0.5
57 | G25A G52A A57G G67A | ≤ 0.5
58 | U26A | 0.996
59 | U26A A43G | 0.832
60 | G25U C34G C55G U59C C60U G67U | ≤ 0.5
61 | G25C C31G A42G U54G | ≤ 0.5
62 | G25C C46G U53G C66A | 0.81
63 | G25A U26C C29G C61A | ≤ 0.5
64 | G25C C33A A57U | 0.718
65 | G25U G44C | 0.647
66 | G25C U26G C46G C60G | ≤ 0.5
67 | G25C C61U C66U | 0.652
68 | G25C C31G G51C | ≤ 0.5
69 | G25C C33A | 0.758
70 | G25C C33G | 0.662
71 | G25C U28A C33A | 0.539
72 | G25C U35A A37U G67A A70G | ≤ 0.5

Row | Variant | yeast fitness
73 | G25C U32A C60A | ≤ 0.5
74 | G25C G68A | 0.817
75 | G25C G68C | 0.796
76 | G25C C31U U32A C49U | ≤ 0.5
77 | G25C C29A | 0.696
78 | G25A G39C | 0.755
79 | G25C C46G C49U U64G | ≤ 0.5
80 | U26A A42C U59G | ≤ 0.5
81 | G25C G51A G67A | 0.73
82 | G25C U26G A40U C46G A70U | ≤ 0.5
83 | G25C C46G | 0.938
84 | G25C C46U | 1.06
85 | G25C C34U G41A C49G | 0.54
86 | G25A G48A A70C | 1.13
87 | G25C U35C A42C C46A G48C C61A | ≤ 0.5
88 | U26A A40C G41A G58A | 0.655
89 | G25C C55U A57U | 0.551
90 | G25C C34G G39U U47G | ≤ 0.5
91 | G25C C49U | 1.01
92 | G25A U35A G52A U59C C66A G67A | ≤ 0.5
93 | G25C U26G G51C | ≤ 0.5
94 | G25C C31U U53C | 0.633
95 | G25U A36U | 0.531
96 | G25A U28A A65U | 0.697

Row | Variant | yeast fitness
97 | G25C C29G C46G | ≤ 0.5
98 | G25C C49U G67U G68C A69U | ≤ 0.5
99 | G25C A43U C61G G67C | ≤ 0.5
100 | G25C C29U C33A C49G | 0.714
101 | U26A A36G G56C | ≤ 0.5
102 | G25A G58C A69C | 1.01
103 | G25C C29G G52A A69U | ≤ 0.5
104 | G25A G52A A70U | 0.666
105 | G25C G39C G44C | ≤ 0.5
106 | G25C C34A C46U | 0.555
107 | G25C G67C | 0.797
108 | G25U U59C | 0.657
109 | G25C G58C | 1
110 | G25C C31U U32A C46U | ≤ 0.5
111 | G25C C33U G50C | ≤ 0.5
112 | G25A G41A A70C | 0.714
113 | G25A C62A A70U | 0.678
114 | G25C C27U | 0.773
115 | G25C C31A G48A C61A A65G | 0.558
116 | G25C G39A G63C A70U | ≤ 0.5
117 | G25C C34U A45C | 0.54
118 | U26A A70C | 0.928
119 | G25A U26A C31U G38A A42G A43U G48C G68C | ≤ 0.5
120 | G25C A42G | 0.911

Row | Variant | yeast fitness
121 | G25C A40G A57C A69U A70C | ≤ 0.5
122 | G25A C33U A45U C60G | ≤ 0.5
123 | G25C C34U A36C G41A C49G | ≤ 0.5
124 | G25A U35G | 0.603
125 | G25A U35C | 0.942
126 | G25C C49U G51A C60A A70G | ≤ 0.5
127 | G25A C60A C61A G63A | 0.75
128 | G25C C31G C34G C61U | ≤ 0.5
129 | G25C C30G | 0.582
130 | G25C C30U | 0.669
131 | G25A C31U A37C G68U | ≤ 0.5
132 | G25C C62G C66G G67U | ≤ 0.5
133 | G25C U53C G58A | 0.605
134 | G25U A36U G56C U64C A65C | ≤ 0.5
135 | G25A G41C A57U | 0.649
136 | G25C C30U U54C | ≤ 0.5
137 | G25C U26G C46G A70U | 0.62
138 | G25U A45C C62A | 0.777
139 | G25C G68A A69G | 0.607
140 | G25C G58C G68A | 0.639
141 | U26A A43C G52U C55A | ≤ 0.5
142 | G25C A65C | 1.03
143 | G25C C31A A37C U47C C61U | 0.702
144 | G25C C46U G50A C66U | 0.716

Row | Variant | yeast fitness
145 | G25C U26G C46G C61A A70U | ≤ 0.5
146 | G25C C30G C33U A45G U47G G50C G63A | ≤ 0.5
147 | G25C A42G A45C U47C C62U | ≤ 0.5
148 | G25C A36G G48A C60A | ≤ 0.5
149 | G25A C55U U59C A65C | ≤ 0.5
150 | G25A G41A A43U | ≤ 0.5
151 | G25A G50A A69C | 0.676
152 | G25A C34U A36U C60U | ≤ 0.5
153 | G25A C31U G38C A65C G68A A69U | ≤ 0.5
154 | G25A C31U C55G C61U C62A | 0.598
155 | G25C U28C U59C | 0.694
156 | G25C U47C G63A A65C | ≤ 0.5
157 | G25A U35C A43G C55U | ≤ 0.5
158 | U26A C27G C30G A36U G38C C46U C49G A65U | 0.573
159 | G25A C49U A65U | 0.849
160 | U26A A40U A69U | 0.699
161 | G25C C49U C62G C66U | 0.539
162 | G25A U26C C29G A45G | ≤ 0.5
163 | G25A U53A G63A | 0.523
164 | G25C G38A A65G | 1.04
165 | G25U C27A G41A C62U | ≤ 0.5
166 | G25A G44A | 0.841
167 | U26A C27G | 0.57
